# Screening results: PubChem, several laboratories
# MEX-5 binding: C. elegans MEX-5 TCR-2 RNA binding activity; MEX-5/FITC-TCR2 RNA binding, fluorescence polarization; active compounds read low; activity score (negative = inhibition of binding), % at 10 µM; 0.38% of 300,000 active;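 active means inhibition past about -25% in most replicates, and total fluorescence under double the plate's negative control median, limit read from the data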;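 further: 0% = DMSO and -100% = 5 µM competing unlabeled TCR2 RNA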
# Target sequence (Q9XUB2 whole entry, looked up): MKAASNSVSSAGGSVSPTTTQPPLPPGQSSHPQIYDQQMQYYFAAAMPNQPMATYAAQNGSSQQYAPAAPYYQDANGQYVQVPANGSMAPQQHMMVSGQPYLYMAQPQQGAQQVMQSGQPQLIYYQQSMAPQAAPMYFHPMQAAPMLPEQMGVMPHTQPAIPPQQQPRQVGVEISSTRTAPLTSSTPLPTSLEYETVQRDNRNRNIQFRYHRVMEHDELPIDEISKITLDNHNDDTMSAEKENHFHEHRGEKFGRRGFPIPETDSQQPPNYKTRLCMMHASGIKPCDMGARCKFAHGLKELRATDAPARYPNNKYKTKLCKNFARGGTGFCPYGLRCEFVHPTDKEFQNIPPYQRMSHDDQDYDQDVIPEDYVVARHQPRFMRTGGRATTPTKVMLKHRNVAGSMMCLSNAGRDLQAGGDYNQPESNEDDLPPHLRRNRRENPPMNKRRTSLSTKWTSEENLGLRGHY
# Keap1 Nrf2 FP: disrupts human Keap1 binding to Nrf2 peptide. Keap1 Kelch-Nrf2 peptide fluorescence polarization, 1536-well. inhibition, % at 9.4 µM. 0.15% of 340,000 active. AID 504523; in the data active means inhibition above about 12%;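 further: human Keap1 Kelch domain with fluorescein labeled Nrf2 9mer peptide probe; 0% = neutral control wells and 100% = peptide positive control; higher means more block of Keap1 binding to Nrf2 peptide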
# T cell modulator: modulates CD8 T cell binding to vesicles; 2C CD8+ T cell-vesicle binding, flow cytometry; active compounds read low; response (vesicle binding), % at 7 µM; 0.068% of 330,000 active; AID 2052;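 active means response, share of CD8 T cells binding vesicles, and their 90th percentile fluorescence all below set limits, cut at about 80% in these data, passing the limit was not always enough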;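 further: values below 100% mean blocked vesicle binding to the CD8+ T cells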
#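 Test system: purified 2C TCR transgenic mouse naive CD8+ T cells. Probe or stimulus: QL9-peptide-loaded Drosophila micro-vesicles bearing Ld, ICAM-1 and B7-1. Incubation: binding step 1.5 h, 37 °C, antibody labelling 20 min, ice. Measured by: flow cytometry of vesicle-bound cells.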
# GRK2 inh: inhibitors of human GRK2 displacing RNA aptamer. inhibition of aptamer binding, % at 10 µM. P25098. bead flow cytometry, FAM-aptamer displacement from GRK2. AID 488847. 0.59% of 330,000 active;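 active means inhibition of aptamer binding above 40%, roughly 3 SD of noise, on plates passing a quality check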;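 further: median bead fluorescence of bound FAM aptamer so fluorescent compounds give negative values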
# LANA DNA inh: KSHV C-LANA DNA binding inhibition. MBP-C-LANA/FAM-LBS DNA binding, fluorescence polarization. inhibition, % at 9 µM. 0.078% of 340,000 active;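 active means highest replicate inhibition at or above 60% at 9 µM, even if other replicates fall short; inactive means all replicates below 60% inhibition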;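 further: 0% = neutral control wells and 100% = 4 µM acridine orange control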
# EBV gp42 inh: inhibitors of Epstein-Barr virus glycoprotein 42; 0.42% of 220,000 active; Fluorescence polarization binding assay, mP read-out; inhibition, % (tested at 21.74 µM); AID 1085; in the data active means inhibition above about 50%
# Target sequence (Q1HVG2 whole entry, looked up): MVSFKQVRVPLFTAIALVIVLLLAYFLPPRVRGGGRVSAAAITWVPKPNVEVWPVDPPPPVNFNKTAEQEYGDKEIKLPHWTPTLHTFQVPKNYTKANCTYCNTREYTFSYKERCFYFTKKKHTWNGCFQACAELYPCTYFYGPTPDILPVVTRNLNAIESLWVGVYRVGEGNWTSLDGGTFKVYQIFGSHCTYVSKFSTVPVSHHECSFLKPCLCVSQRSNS
# GRK2 inh confirm: human GRK2 inhibition confirmation, cherry pick 1. bead-bound GRK2, FAM-aptamer displacement, flow cytometry. AID 504451. aptamer displacement, % at 10 µM. shares compounds with GRK2 inh. 4% of 2,000 active;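 active means aptamer displacement above 40%, near three times the noise of non-fluorescent compounds, on plates passing quality checks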;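 further: negative values mostly reflect intrinsic compound fluorescence rather than true enhancement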
# Aptamer quench 1: fluorescent aptamer quenching in GRK2 counter-screen dose response; shares compounds with GRK2 inh; Fluorescent RNA aptamer beads, flow cytometry; active compounds read high; fluorescence change (kMESF span), kMESF (concentration not given with the values); 110 tested, under 10 active;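 active means compounds whose bead fluorescence drops by more than 37 kMESF across the dose range, marking them as dye quenchers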
# Aptamer quench SP: aptamer fluorescence quenching in GRK2 counter-screen. shares compounds with GRK2 inh. Carboxyfluorescein RNA aptamer on beads, flow cytometry quenching; active compounds read low. fluorescence response (% of DMSO), % at 10 µM. 2,000 tested, under 10 active. AID 504580;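 active means compounds that quench the bead-bound fluorescent RNA probe, cutting fluorescence to under half of the solvent control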;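 further: counterscreen run without GRK2 so only probe quenching by compound is measured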
# GRK2 confirm 2: human GRK2 inhibition confirmation, cherry pick 2; shares compounds with GRK2 inh; bead-bound GRK2, FAM-aptamer displacement, flow cytometry; inhibition of aptamer binding, % at 10 µM; 360 tested, under 10 active; AID 504782;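 active means inhibition of aptamer binding above 40%, about triple the noise seen with nonglowing compounds, on plates passing quality control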;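 further: negative values mostly come from compounds that fluoresce themselves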
# FAM quench SP: counter-screen for GRK2 binding hits: quenchers of fluorescent RNA aptamer | 360 tested, under 10 active | fluorescence response vs DMSO, % at 10 µM | AID 588494 | shares compounds with GRK2 inh | carboxyfluorescein RNA aptamer beads, flow cytometry quenching; active compounds read low;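 active means response vs DMSO under 50%, meaning signal dropped by over half, treated as fluorescence quencher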;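 further: labelled aptamer on streptavidin beads without GRK2 as a quench counter-screen; 100% = bead fluorescence of DMSO wells and lower means quenching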
# * = called active by the depositor; i = inactive; · = not tested or not shown. This is a sample that favours compounds with a hit; in the whole collection about 1.3% have one here.
SMILES,MEX-5 binding,Keap1 Nrf2 FP,T cell modulator,GRK2 inh,LANA DNA inh,EBV gp42 inh,GRK2 inh confirm,Aptamer quench SP,others
O=C(NC1=NCCS1)C1CCN(S(=O)(=O)c2cc([N+](=O)[O-])ccc2Cl)CC1,·,-3,643,26,1,·,1,94,
Cc1cc(NS(=O)(=O)c2ccc(NC(=O)c3ccc(F)cc3)cc2)nc(C)n1,·,0,367,5,-1,·,·,·,
COc1ccc(NC(=O)/C=C/c2cccc(C(F)(F)F)c2)cn1,-4,0,207,3,1,·,·,·,
COc1cccc(N2CC(C(=O)Nc3ccc(C(=O)OC(C)C)cc3)CC2=O)c1 (stereo unspecified),1,1,134,73*,1,4,1,101,
CSc1ccc(C=NNc2ccc(S(=O)(=O)Nc3ccccc3C(=O)O)cc2[N+](=O)[O-])cc1,·,-4,389,0,3,·,·,·,
NC(=O)C1CCN(C2=C(NS(=O)(=O)c3ccc(Cl)cc3)C(=O)c3ccccc3C2=O)CC1,-10,-5,107,0,-1,-5,·,·,
CC(C)NC(=O)C(=O)NC1CCCCCC1,-3,4,393,54*,0,-23,0,101,
O=C(COc1ccccc1)Nc1cccc(-c2ccc(N3CCOCC3)nn2)c1,2,3,317,0,-1,·,1,94,
Cc1cc(NS(=O)(=O)c2ccc(NC(=O)c3c(F)c(F)c(F)c(F)c3F)cc2)nc(C)n1,1,0,463,56*,2,·,·,·,GRK2 confirm 2=10;FAM quench SP=104
O=C(NCc1ccccn1)C1CCCN(Cc2cnn(-c3ccccc3)c2-n2cccc2)C1 (stereo unspecified),1,0,364,0,-2,-6,1,102,
O=C(OCCCc1cc2ccccc2c(=O)o1)c1ccc(F)cc1,·,-5,782,2,-1,·,·,·,
N#C/C(=C/c1ccc(N2CCCCCC2)o1)c1cccc(F)c1,4,-10,313,0,0,-2,·,·,
Cc1ccccc1-c1n[nH]c(=S)n1/N=C/C=C/c1ccco1,-1,-4,573,40,0,-7,·,·,
Cc1ccc(NC(=S)NC(NC(=O)N(C)C)C(Cl)(Cl)Cl)cc1 (stereo unspecified),·,-1,539,2,0,9,·,·,
CSc1ccccc1C(=O)Nc1cccc([N+](=O)[O-])c1,2,-4,313,2,0,4,·,·,
CCCn1c(SC(C)C(=O)NCC2CCCO2)nc2sc3c(c2c1=O)CCC3 (stereo unspecified),-1,2,192,1,-2,·,·,·,GRK2 confirm 2=-8;FAM quench SP=98
CC1CN(C(=O)c2cccc(COc3ccccc3Cl)c2)CC(C)O1 (stereo unspecified),0,-2,234,98*,-1,0,1,99,
CNc1cc(CSC)nc(SCc2ccc(Cl)cc2Cl)n1,0,-1,298,1,3,-4,·,·,
CN(CC(=O)NCCc1ccc(S(N)(=O)=O)cc1)S(=O)(=O)c1ccc(Br)s1,-1,-3,115,90*,2,·,2,98,
COc1ccc(OC)c(C2C(C#N)=C(N)Oc3cc(N)ccc32)c1 (stereo unspecified),4,1,904,0,-2,0,·,·,
CCCNC(=O)CS(=O)(=O)Cc1nc(-c2cccc(OC)c2)oc1C,1,6,519,0,-2,-1,·,·,
CSCc1cc(N(C)C)nc(SCc2ccc(Cl)c(Cl)c2)n1,4,0,30,76*,-2,-1,1,55,
CCC(=O)N1CCc2cc(S(=O)(=O)CCC(=O)Nc3ccc(CC)cc3)ccc21,0,2,132,1,0,-8,·,·,GRK2 confirm 2=12;FAM quench SP=99
COc1ccccc1-c1cc(C(=O)N/N=C\c2cn(C)nc2C)c2ccccc2n1,2,1,252,1,0,0,·,·,
COc1cccc(NC(=O)COC(=O)c2ccccc2C(=O)N2CCN(c3ccccc3)CC2)c1,-3,-6,i,0,1,5,·,·,
SMILES,MEX-5 binding,Keap1 Nrf2 FP,T cell modulator,GRK2 inh,LANA DNA inh,EBV gp42 inh,GRK2 inh confirm,Aptamer quench SP,others
COC(=O)c1cccc(C23CC4(C2)[C@H](CN(CC2CCCCC2)[C@@H]4c2ccccc2)C3c2ccccc2)c1 (stereo partly specified),5,-6,337,85*,-1,-40,-8,100,
Cc1nn(-c2ccccc2)c(Cl)c1C(=O)NCc1cccs1,0,-2,181,0,-1,-4,·,·,
CCOc1ccc(-c2nnn(CC(=O)Nc3ccccc3OC)n2)cc1OCC,0,-3,313,3,0,-24,·,·,
COc1ccc(C2=NO[C@@H]3C(=O)N(c4ccc5c(c4)OCCO5)C(=O)[C@H]23)cc1OC,0,1,559,0,0,-6,·,·,GRK2 confirm 2=18;FAM quench SP=104
CC(=Nc1ccccc1)C1=C(O)CC(C)(C)CC1=O,1,4,322,0,1,-16,·,·,
CCOCCn1c(CN2CCCCC2C)nc2c1c(=O)n(C)c(=O)n2C (stereo unspecified),1,2,366,1,0,·,·,·,
CC(C)Cc1nnc(NC(=O)c2ccc3c(c2)NC(=O)C(C)S3)s1 (stereo unspecified),-1,-7,238,3,-2,·,·,·,
COC(=O)CNc1n[nH]c(=S)[nH]c1=O,-1,1,376,85*,2,-7,-9,99,
CCn1nc(C(=O)Nc2cccc(C(F)(F)F)c2)c(Cl)c1Cl,0,1,720,53*,0,-6,1,102,
Cc1ccccc1N=Nc1ccc(O)c2ncccc12,1,-4,155,2,0,-12,·,·,
CCCn1nnnc1NCc1c(F)cccc1Cl,1,-4,258,100*,-2,-12,10,97,
COc1cc2c(=O)n(CC3CCCO3)c(=O)n(CC(=O)Nc3cccc(Cl)c3)c2cc1OC (stereo unspecified),2,-3,i,3,4,-8,·,·,
Nc1cc(C(=O)OCC(=O)N2CCN(C(=O)COC(=O)c3ccc(Cl)c(N)c3)CC2)ccc1Cl,·,-2,·,·,0,·,·,·,
